# Laboratory results published in ChEMBL document CHEMBL5260841, “Discovery of N-(4-(6-Acetamidopyrimidin-4-yloxy)phenyl)-2-(2-(trifluoromethyl)phenyl)acetamide (CHMFL-FLT3-335) as a Potent FMS-like Tyrosine Kinase 3 Internal Tandem Duplication (FLT3-ITD) Mutant Selective Inhibitor for Acute Myeloid Leukemia” (J Med Chem, 2019).
# Active and inactive are the calls of the source. The calls are words filed in the database; no cut-off is given here.
# Legend:
# MV4-11 [1] = experiment: Induction of apoptosis in human MV4-11 cells harboring FLT3-ITD mutant assessed as increase in cleaved caspase-3 level incubated for 24 hrs by Western blot analysis; type: functional, cell-based; settings: dose 0.1-3 µM
# BaF3 [2] = experiment: Antiproliferative activity against mouse BaF3 cells transfected with FLT3 ITD mutant assessed as cell growth inhibition incubated for 72 hrs by CCK-8 assay; type: functional
# Outline: (§1)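 Kinase-transformed isogenic BaF3 lines grown in RPMI 1640 with 10% FBS, 2% L-glutamine and pen/strep at 37 °C, 5% CO2. Seeded at 1500-3000 cells/well and treated with a compound concentration series for 72 h. Viability read by CCK8 absorbance at 450 nm.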
# [3] = Cmax in Sprague-Dawley rat at 10 mg/kg, po; type: ADME, organism-based; design: dose 10 mg/kg, route po; settings: in vivo
# Outline: (§2)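 Sprague-Dawley rats dosed IV at 1 mg/kg or by oral gavage at 10 mg/kg. Parameters from plasma exposure: AUC(0-t), AUC(0-∞), MRT, T1/2, Tmax, Vz, CLz, Cmax. Values are mean ± SD from three animals.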
# HL-60 = experiment: Antiproliferative activity against human HL-60 cells transfected with wild type FLT3 assessed as cell growth inhibition incubated for 72 hrs by CCK-8 assay; type: functional
# Outline: (§3)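 Cells kept at 37 °C, 5% CO2. MV4-11 grown in IMDM with 10% FBS. MOLM13, MOLM14, U937 and HL-60 grown in RPMI 1640 with 10% FBS. OCI-AML-2 grown in α-MEM with 20% FBS. Seeded at 1500-3000 cells/well and exposed to a concentration series for 72 h. Viability read by CCK8 absorbance at 450 nm.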
# MOLM-13 [4] = experiment: Inhibition of AKT phosphorylation at Thr308 residue in human MOLM-13 cells harboring FLT3-ITD mutant incubated for 4 hrs by Western blot analysis; type: cell-based; settings: dose 0.01-3 µM
# Outline: (§4)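 Cells were exposed to the compound at a series of concentrations for 4 h, and whole-cell lysates were analysed by Western blot. MV4-11 cells were grown in IMDM with 10% FBS. MOLM13 and MOLM14 cells were grown in RPMI 1640 with 10% FBS. All cultures were kept at 37 °C with 5% CO2.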
# MV4-11 [5] = experiment: Induction of apoptosis in human MV4-11 cells harboring FLT3-ITD mutant assessed as increase in cleaved PARP level incubated for 24 hrs by Western blot analysis; type: functional, cell-based; settings: dose 0.1-3 µM
# [6] = AUC (0 to t) in Sprague-Dawley rat at 1 mg/kg, iv; type: ADME, organism-based; design: dose 1 mg/kg, route iv; settings: in vivo; outline: as §2
# MOLM-14 [7] = experiment: Inhibition of AKT phosphorylation at Ser473 residue in human MOLM-14 cells harboring FLT3-ITD mutant incubated for 4 hrs by Western blot analysis; type: cell-based; settings: dose 0.01-3 µM; outline: as §4
# [8] = Half life in Sprague-Dawley rat at 10 mg/kg, po; type: ADME, organism-based; settings: in vivo
# Outline: (§5)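 Sprague-Dawley rats were dosed either intravenously at 1 mg/kg or by oral gavage at 10 mg/kg. Plasma PK parameters were AUC(0-t), AUC(0-∞), MRT(0-t), T1/2, Tmax, Vz, CLz, Cmax and F%. Values are the mean ± SD of three independent animals.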
# MOLM-14 [9] = experiment: Antiproliferative activity against human MOLM-14 cells transfected with FLT3-ITD mutant assessed as cell growth inhibition incubated for 72 hrs by CCK-8 assay; type: functional; outline: as §3
# MOLM-13 [10] = experiment: Inhibition of ERK phosphorylation at Thr202/Tyr204 residues in human MOLM-13 cells harboring FLT3-ITD mutant incubated for 4 hrs by Western blot analysis; type: cell-based; settings: dose 0.01-3 µM; outline: as §4
# [11] = target: T1, Signal transducer and activator of transcription 5A (Homo sapiens) (UniProt P42229); experiment: Inhibition of STAT5 phosphorylation at Tyr694 residue in human MV4-11 cells harboring FLT3-ITD mutant incubated for 4 hrs by Western blot analysis; type: cell-based; settings: dose 0.01-3 µM; outline: as §4
# T1 sequence (whole entry): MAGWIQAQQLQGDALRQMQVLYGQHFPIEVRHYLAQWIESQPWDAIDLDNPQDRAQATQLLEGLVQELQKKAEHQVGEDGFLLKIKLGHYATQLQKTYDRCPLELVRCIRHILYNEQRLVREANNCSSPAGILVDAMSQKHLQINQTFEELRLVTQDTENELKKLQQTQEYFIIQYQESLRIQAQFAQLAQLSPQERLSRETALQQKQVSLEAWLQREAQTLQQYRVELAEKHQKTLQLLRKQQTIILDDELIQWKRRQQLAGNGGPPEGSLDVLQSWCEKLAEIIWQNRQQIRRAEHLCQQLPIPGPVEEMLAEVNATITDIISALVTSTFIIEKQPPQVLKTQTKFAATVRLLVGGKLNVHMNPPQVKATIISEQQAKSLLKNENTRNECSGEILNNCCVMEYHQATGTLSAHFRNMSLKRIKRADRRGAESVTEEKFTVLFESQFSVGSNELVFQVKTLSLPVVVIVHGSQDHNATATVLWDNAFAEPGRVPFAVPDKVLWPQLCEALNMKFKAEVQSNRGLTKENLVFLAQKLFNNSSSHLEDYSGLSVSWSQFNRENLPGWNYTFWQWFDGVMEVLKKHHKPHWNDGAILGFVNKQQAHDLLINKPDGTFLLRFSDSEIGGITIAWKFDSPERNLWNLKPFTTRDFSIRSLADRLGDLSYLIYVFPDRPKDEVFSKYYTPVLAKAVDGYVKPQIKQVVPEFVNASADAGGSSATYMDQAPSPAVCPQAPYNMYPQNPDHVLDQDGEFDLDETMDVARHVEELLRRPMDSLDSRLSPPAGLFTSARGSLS
# MOLM-14 [12] = experiment: Induction of apoptosis in human MOLM-14 cells harboring FLT3-ITD mutant assessed as increase in cleaved PARP level incubated for 24 hrs by Western blot analysis; type: functional, cell-based; settings: dose 0.1-3 µM
# MOLM-13 [13] = experiment: Antiproliferative activity against human MOLM-13 cells transfected with FLT3-ITD mutant assessed as cell growth inhibition incubated for 72 hrs by CCK-8 assay; type: functional; outline: as §3
# BaF3 [14] = experiment: Antiproliferative activity against mouse BaF3 cells transfected with FLT3 ITD mutant harboring AML patient derived LKWEFPRENLEFEVTGSSDNEYFYVDFREYEYD sequence assessed as cell growth inhibition incubated for 72 hrs by CCK-8 assay; type: functional; outline: as §1
# MOLM-14 [15] = experiment: Induction of cell cycle arrest in human MOLM-14 cells harboring FLT3-ITD mutant assessed as accumulation of cells at G0/G1 phase at 0.1 uM incubated for 24 hrs by RNase/PI staining based flow cytometry analysis; type: functional
# MV4-11 [16] = experiment: Antitumor activity against human MV4-11 cells xenografted in nu/nu mouse assessed as inhibition of tumor growth at 50 mg/kg/day, po administered via gavage for 28 days relative to control; type: functional; settings: MV4-11, 672 h, time 28 day, read-out: TGI
# Outline: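 MV4-11 cells implanted in mice. Once tumours reached a mean of about 200 mm3, mice were dosed orally once daily for 28 days with vehicle or 25, 50 or 100 mg/kg/day. Tumour size and body weight tracked relative to starting values; final tumour weight also recorded.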
# [17] = Cytotoxicity against human PBMC cells assessed as reduction in cell viability at 5 uM; type: toxicity, cell-based
# MOLM-13 [18] = experiment: Induction of cell cycle arrest in human MOLM-13 cells harboring FLT3-ITD mutant assessed as accumulation of cells at G0/G1 phase at 0.1 uM incubated for 12 hrs by RNase/PI staining based flow cytometry analysis; type: functional
# [19] = Half life in Sprague-Dawley rat at 1 mg/kg, iv; type: ADME, organism-based; settings: in vivo; outline: as §5
structure (smiles),measurement,setting,value
CC(=O)Nc1cc(Oc2ccc(NC(=O)Cc3ccccc3C(F)(F)F)cc2)ncn1,Activity,MV4-11 [1],Dose-Dependent Effect
same,GI50,BaF3 [2],32 nM
same,Cmax,[3],3630 ng/mL
same,GI50,HL-60,> 10000 nM
same,inhibition,MOLM-13 [4],Dose-Dependent Effect
same,Activity,MV4-11 [5],Dose-Dependent Effect
same,AUC(0-t),[6],1560 ng·h/mL
same,inhibition,MOLM-14 [7],Dose-Dependent Effect
same,half-life,[8],2.8 h
same,GI50,MOLM-14 [9],343 nM
same,inhibition,MOLM-13 [10],Dose-Dependent Effect
same,inhibition,[11],Dose-Dependent Effect
same,Activity,MOLM-14 [12],Dose-Dependent Effect
same,GI50,MOLM-13 [13],466 nM
same,GI50,BaF3 [14],82 nM
same,Activity,MOLM-14 [15],Active
same,inhibition in vivo at 50 mg/kg/day,MV4-11 [16],68%
same,Activity,[17],Non-Toxic
same,Activity,MOLM-13 [18],Active
same,half-life,[19],1.3 h
